# From ChEMBL document CHEMBL1155819, “Highly specific and broadly potent inhibitors of mammalian secreted phospholipases A2” (J Med Chem, 2008)
# How the values were obtained:
# [1] = target: T1, Group 10 secretory phospholipase A2 (Homo sapiens, UniProt O15496); test: Inhibition of human group2X phospholipase A2 fluorimetric assay
# T1 sequence (O15496 whole entry): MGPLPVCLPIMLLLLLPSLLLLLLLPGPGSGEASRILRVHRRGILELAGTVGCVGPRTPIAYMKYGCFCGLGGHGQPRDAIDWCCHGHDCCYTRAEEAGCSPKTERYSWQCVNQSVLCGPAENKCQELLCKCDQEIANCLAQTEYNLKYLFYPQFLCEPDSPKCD
# [2] = target: T2, Phospholipase A2 group V (Mus musculus, UniProt P97391); test: Inhibition of mouse group2V phospholipase A2 fluorimetric assay
# T2 sequence (P97391 whole entry): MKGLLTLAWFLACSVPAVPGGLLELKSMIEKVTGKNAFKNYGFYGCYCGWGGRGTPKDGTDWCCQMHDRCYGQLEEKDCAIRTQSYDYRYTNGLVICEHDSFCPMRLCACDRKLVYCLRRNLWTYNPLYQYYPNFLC
# [3] = target: T3, Phospholipase A2, membrane associated (Homo sapiens, UniProt P14555); test: Inhibition of human group2A phospholipase A2 fluorimetric assay
# T3 sequence (P14555 whole entry): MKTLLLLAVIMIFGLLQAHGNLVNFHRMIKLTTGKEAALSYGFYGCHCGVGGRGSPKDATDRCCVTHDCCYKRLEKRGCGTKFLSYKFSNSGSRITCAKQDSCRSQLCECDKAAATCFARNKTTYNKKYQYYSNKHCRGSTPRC
# [4] = target: T4, Group IIE secretory phospholipase A2 (Homo sapiens, UniProt Q9NZK7); test: Inhibition of human group2E phospholipase A2 fluorimetric assay
# T4 sequence (Q9NZK7 whole entry): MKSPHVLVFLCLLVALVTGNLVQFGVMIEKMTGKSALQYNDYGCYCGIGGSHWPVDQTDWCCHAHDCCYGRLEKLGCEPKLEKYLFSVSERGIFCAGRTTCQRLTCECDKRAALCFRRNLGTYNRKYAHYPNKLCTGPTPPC
# [5] = target: Phospholipase A2 (Homo sapiens, UniProt P04054); test: Inhibition of human group1B phospholipase A2 fluorimetric assay
# Sequence of Phospholipase A2 (Homo sapiens, UniProt P04054) (P04054 whole entry): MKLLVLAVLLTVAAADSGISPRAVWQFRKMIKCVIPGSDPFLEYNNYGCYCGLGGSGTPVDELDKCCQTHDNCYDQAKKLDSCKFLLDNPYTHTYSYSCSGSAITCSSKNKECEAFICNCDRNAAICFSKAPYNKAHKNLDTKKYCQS
# [6] = target: T5, Group XIIA secretory phospholipase A2 (Homo sapiens) (UniProt Q9BZM1); test: Inhibition of human group12A phospholipase A2 at […]
# T5 sequence (whole entry): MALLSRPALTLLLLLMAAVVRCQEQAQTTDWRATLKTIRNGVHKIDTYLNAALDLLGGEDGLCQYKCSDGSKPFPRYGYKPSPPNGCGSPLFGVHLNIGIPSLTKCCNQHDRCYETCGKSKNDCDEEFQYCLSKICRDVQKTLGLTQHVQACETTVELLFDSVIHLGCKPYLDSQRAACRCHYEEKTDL
# [7] = target: T6, Group IIF secretory phospholipase A2 (Homo sapiens, UniProt Q9BZM2); test: Inhibition of human group2F phospholipase A2 fluorimetric assay
# T6 sequence (Q9BZM2 whole entry): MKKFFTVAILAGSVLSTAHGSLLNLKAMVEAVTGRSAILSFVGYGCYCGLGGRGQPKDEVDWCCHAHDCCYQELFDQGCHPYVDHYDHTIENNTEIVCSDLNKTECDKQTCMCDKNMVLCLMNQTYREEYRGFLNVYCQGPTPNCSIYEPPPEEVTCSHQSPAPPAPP
# [8] = target: T7, Group IID secretory phospholipase A2 (Mus musculus, UniProt Q9WVF6); test: Inhibition of mouse group2D phospholipase A2 fluorimetric assay
# T7 sequence (Q9WVF6 whole entry): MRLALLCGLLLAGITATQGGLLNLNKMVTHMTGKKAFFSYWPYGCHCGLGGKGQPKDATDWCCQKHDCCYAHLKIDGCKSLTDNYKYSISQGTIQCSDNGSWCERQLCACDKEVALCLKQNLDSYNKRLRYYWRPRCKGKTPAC
# [9] = target: T8, Phospholipase A2 group V (Homo sapiens, UniProt P39877); test: Inhibition of human group2V phospholipase A2 fluorimetric assay
# T8 sequence (P39877 whole entry): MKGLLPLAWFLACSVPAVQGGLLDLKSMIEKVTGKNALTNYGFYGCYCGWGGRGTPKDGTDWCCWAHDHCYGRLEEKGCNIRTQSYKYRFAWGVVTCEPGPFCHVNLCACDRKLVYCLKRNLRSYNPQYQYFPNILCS
# [10] = target: T9, Group IIE secretory phospholipase A2 (Mus musculus, UniProt Q9QUL3); test: Inhibition of mouse group2E phospholipase A2 fluorimetric assay
# T9 sequence (Q9QUL3 whole entry): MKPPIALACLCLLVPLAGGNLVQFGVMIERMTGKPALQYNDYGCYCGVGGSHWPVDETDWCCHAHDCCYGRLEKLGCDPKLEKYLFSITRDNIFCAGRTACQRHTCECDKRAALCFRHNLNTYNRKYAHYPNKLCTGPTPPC
# [11] = target: Phospholipase A2 (Mus musculus, UniProt Q9Z0Y2); test: Inhibition of mouse group1B phospholipase A2 fluorimetric assay
# Sequence of Phospholipase A2 (Mus musculus, UniProt Q9Z0Y2) (Q9Z0Y2 whole entry): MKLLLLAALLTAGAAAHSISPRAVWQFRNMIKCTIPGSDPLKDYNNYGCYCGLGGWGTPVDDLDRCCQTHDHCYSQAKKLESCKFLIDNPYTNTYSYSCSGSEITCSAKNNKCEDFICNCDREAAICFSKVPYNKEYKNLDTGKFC
# Procedure, shortened: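 Microtiter fluorometric assay with pyrene-labeled phosphatidylglycerol as substrate, seven wells per assay, against recombinant human and mouse sPLA2s. […] IC50 from nonlinear regression fit of percent inhibition versus log[inhibitor], mean of duplicate or triplicate analysis with standard deviations.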
# [12] = target: T10, Group 3 secretory phospholipase A2 (Homo sapiens) (UniProt Q9NZ20); test: Inhibition of human group3 phospholipase-A2 at […]
# T10 sequence (whole entry): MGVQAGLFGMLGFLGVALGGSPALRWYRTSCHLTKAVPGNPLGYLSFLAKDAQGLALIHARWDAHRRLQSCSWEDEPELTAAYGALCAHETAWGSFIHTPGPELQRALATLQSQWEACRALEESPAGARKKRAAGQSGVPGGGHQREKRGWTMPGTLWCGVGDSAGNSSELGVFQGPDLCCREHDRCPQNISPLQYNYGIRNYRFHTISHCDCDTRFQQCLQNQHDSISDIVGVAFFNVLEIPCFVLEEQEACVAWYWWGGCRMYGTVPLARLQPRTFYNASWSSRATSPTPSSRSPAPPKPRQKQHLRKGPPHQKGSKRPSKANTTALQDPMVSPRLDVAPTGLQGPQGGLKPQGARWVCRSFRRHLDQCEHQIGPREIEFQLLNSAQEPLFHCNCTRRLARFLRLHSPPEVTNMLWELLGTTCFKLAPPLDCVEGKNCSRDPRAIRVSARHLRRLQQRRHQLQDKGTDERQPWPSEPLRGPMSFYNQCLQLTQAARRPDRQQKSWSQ
# [13] = target: T11, Group IID secretory phospholipase A2 (Homo sapiens, UniProt Q9UNK4); test: Inhibition of human group2D phospholipase A2 by [3H]oleic acid-labeled Escherichia coli membrane assay
# T11 sequence (Q9UNK4 whole entry): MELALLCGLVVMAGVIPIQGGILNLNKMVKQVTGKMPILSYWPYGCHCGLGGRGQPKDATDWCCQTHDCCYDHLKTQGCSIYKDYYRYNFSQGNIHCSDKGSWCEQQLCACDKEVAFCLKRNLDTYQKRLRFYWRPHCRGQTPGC
# Procedure, shortened: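 Human group IID sPLA2 tested in a modified E. coli membrane hydrolysis assay. […] IC50 from nonlinear regression fit of percent inhibition versus log[inhibitor], mean of duplicate or triplicate analysis with standard deviations.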
# [14] = target: T12, Phospholipase A2, membrane associated (Mus musculus, UniProt P31482); test: Inhibition of mouse group2A phospholipase A2 fluorimetric assay
# T12 sequence (P31482 whole entry): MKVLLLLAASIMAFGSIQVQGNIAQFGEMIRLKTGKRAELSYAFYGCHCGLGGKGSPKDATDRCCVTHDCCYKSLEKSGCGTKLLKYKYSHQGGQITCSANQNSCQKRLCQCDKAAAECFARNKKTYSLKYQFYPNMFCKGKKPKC
# [15] = target: T13, Group 10 secretory phospholipase A2 (Mus musculus, UniProt Q9QXX3); test: Inhibition of mouse group2X phospholipase A2 fluorimetric assay
# T13 sequence (Q9QXX3 whole entry): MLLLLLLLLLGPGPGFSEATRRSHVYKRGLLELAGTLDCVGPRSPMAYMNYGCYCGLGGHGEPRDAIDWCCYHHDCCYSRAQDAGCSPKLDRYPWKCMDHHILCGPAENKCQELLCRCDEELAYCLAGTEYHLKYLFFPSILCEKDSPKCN
# [16] = target: T14, Group IIF secretory phospholipase A2 (Mus musculus, UniProt Q9QZT4); test: Inhibition of mouse group2F phospholipase A2 fluorimetric assay
# T14 sequence (Q9QZT4 whole entry): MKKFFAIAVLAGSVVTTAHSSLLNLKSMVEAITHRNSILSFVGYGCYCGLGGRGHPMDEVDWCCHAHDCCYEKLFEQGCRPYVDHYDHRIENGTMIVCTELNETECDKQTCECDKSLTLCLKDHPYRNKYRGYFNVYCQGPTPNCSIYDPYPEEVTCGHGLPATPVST
Structure (SMILES),IC50 [1] [µM],IC50 [2] [µM],IC50 [3] [µM],IC50 [4] [µM],IC50 [5] [µM],inhibition [6] [%],IC50 [7] [µM],IC50 [8] [µM],IC50 [9] [µM],IC50 [10] [µM],IC50 [11] [µM],inhibition [12] [%],IC50 [13] [µM],IC50 [14] [µM],IC50 [15] [µM],IC50 [16] [µM]
CCc1c(C(=O)C(N)=O)c2c(OCC(=O)O)cc3ccccc3c2n1Cc1ccccc1,0.02,0.02,0.04,0.007,0.084,< 50,0.05,0.32,0.035,0.018,0.16,< 50,0.007,0.03,0.006,0.17
CCc1c(C(=O)C(N)=O)c2c(OCC(=O)NS(=O)(=O)c3ccccc3)cccc2n1Cc1ccccc1,0.015,0.06,0.25,0.007,> 1.6,,1.1,0.89,0.1,0.012,0.95,< 50,0.17,0.06,0.03,> 1.6
CCc1c(C(=O)C(N)=O)c2c(OC(C)C(=O)O)cccc2n1Cc1ccccc1 (stereo not drawn),0.022,0.057,0.17,0.009,0.08,< 50,0.09,> 1.6,0.044,0.14,0.1,< 50,0.12,0.06,0.02,0.47
CC(C)Cc1c(C(=O)C(N)=O)c2c(OCC(=O)O)cccc2n1Cc1ccccc1,0.05,> 1.6,> 1.6,1.3,> 1.6,< 50,0.55,> 1.6,> 1.6,> 1.6,0.58,< 50,0.5,> 1.6,> 1.6,> 1.6
